Columns and labels:
[1] = molecular target: Coagulation factor VII/tissue factor (Homo sapiens, UniProt P08709); assay: Inhibition of human recombinant TF/F7a complex using S2288 as substrate preincubated for 15 mins followed by protein addition measured for 60 mins; assay type: protein-complex assay
Method in brief: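 Ki measured against recombinant human TF/FVIIa enzyme at room temperature (25 °C) and averaged from two experiments.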

[2] = molecular target: Vitamin K-dependent protein C (Homo sapiens, UniProt P04070); assay: Inhibition of human APC measured for 30 mins
Chain of Vitamin K-dependent protein C (P04070 43-197 limits assumed): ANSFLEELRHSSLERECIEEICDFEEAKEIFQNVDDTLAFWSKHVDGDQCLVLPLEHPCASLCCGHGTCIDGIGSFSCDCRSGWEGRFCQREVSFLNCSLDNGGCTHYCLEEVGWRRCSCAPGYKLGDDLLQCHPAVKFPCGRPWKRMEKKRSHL
Chain of Vitamin K-dependent protein C (P04070 212-461 limits assumed): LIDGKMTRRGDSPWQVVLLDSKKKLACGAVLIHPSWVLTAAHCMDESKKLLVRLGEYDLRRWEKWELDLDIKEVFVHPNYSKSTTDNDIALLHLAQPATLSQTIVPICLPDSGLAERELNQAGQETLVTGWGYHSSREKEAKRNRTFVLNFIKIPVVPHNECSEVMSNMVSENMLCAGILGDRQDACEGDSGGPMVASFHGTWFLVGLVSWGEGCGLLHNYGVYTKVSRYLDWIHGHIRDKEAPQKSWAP
Method in brief: (§1)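 Ki measured against purified human enzymes (APC, FXa, FIXa, plasma kallikrein, thrombin, trypsin) at room temperature (25 °C) and averaged from two experiments.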

[3] = test system: Plasma; assay: Anticoagulant activity in F7-deficient human plasma assessed as concentration required to double prothrombin time; assay type: functional
[4] = molecular target: Coagulation factor X (Homo sapiens, UniProt P00742); assay: Inhibition of human F10a using S2222 as substrate measured for 30 mins; method in brief: as §1
Chain of Coagulation factor X (P00742 41-179 limits assumed): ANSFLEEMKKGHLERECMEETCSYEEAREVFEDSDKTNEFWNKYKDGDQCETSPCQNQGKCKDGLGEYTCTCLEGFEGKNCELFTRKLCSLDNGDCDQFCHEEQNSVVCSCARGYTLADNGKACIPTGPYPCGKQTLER
Chain of Coagulation factor X (P00742 235-488 limits assumed): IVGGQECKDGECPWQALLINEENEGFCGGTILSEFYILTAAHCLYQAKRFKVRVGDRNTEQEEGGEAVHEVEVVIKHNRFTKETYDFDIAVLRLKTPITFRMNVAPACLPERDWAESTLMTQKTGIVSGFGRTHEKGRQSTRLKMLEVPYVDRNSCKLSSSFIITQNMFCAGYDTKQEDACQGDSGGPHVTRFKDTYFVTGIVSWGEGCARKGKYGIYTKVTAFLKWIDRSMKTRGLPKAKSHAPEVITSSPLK

[5] = molecular target: Prothrombin (Homo sapiens, UniProt P00734); assay: Inhibition of human thrombin using S2238 as substrate measured for 30 mins; method in brief: as §1
[6] = molecular target: Coagulation factor IX (Homo sapiens, UniProt P00740); assay: Inhibition of human F9a measured for 30 mins; method in brief: as §1
Chain of Coagulation factor IX (P00740 47-191 limits assumed): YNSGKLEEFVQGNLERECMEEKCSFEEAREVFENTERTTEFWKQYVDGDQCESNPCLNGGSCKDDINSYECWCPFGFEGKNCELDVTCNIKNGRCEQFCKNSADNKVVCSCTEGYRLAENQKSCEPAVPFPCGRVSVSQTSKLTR
Chain of Coagulation factor IX (P00740 227-461 limits assumed): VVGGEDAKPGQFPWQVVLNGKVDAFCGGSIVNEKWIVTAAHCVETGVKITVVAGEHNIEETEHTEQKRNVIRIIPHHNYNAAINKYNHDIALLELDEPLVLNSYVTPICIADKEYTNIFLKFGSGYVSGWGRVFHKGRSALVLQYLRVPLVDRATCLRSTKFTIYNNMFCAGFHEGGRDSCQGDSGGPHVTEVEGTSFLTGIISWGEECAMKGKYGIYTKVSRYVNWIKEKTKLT

[7] = molecular target: Plasma kallikrein (Homo sapiens, UniProt P03952); assay: Inhibition of human plasma kallikrein using S2302 as substrate measured for 30 mins; method in brief: as §1
Chain of Plasma kallikrein (P03952 20-390 limits assumed): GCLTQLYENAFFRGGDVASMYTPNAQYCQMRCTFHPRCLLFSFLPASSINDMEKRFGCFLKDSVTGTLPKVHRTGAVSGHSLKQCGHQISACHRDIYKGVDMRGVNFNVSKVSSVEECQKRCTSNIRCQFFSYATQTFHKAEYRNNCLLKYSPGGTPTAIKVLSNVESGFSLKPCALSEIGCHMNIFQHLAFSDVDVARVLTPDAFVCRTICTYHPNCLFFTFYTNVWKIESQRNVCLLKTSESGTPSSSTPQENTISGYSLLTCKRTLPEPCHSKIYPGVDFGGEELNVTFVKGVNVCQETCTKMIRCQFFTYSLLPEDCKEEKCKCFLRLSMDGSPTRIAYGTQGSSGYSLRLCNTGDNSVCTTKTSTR
Chain of Plasma kallikrein (P03952 391-638 limits assumed): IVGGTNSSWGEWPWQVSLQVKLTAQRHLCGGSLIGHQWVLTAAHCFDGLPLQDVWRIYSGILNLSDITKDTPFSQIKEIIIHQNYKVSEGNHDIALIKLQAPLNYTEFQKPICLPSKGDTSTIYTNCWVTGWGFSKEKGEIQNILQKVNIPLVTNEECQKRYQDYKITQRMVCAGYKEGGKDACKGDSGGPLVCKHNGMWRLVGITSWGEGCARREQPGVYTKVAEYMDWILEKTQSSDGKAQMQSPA

[8] = molecular target: Kallikrein-1 (Homo sapiens, UniProt P06870); assay: Inhibition of human tissue kallikrein 1 measured for 30 mins
Chain of Kallikrein-1 (P06870 whole entry): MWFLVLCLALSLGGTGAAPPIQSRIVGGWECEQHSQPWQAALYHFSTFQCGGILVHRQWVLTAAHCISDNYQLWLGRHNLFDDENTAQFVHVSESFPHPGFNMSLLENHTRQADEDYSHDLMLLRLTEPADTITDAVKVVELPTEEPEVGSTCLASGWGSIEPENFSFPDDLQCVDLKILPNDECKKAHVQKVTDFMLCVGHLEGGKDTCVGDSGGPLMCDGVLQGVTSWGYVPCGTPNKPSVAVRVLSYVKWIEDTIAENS
Method in brief: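 Purified human tissue kallikrein-1 assayed at 37 °C. Ki averaged from two experiments.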

[9] = molecular target: Trypsin (Homo sapiens, UniProt P07477+P07478+P35030); assay: Inhibition of human trypsin measured for 30 mins; assay type: protein assay; method in brief: as §1

Chain of Coagulation factor VII/tissue factor (P08709 61-212 limits assumed): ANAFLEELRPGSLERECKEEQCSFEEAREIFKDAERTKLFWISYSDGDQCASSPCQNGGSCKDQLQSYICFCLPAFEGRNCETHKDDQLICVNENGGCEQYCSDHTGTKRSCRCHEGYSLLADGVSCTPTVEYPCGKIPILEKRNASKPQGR
Chain of Coagulation factor VII/tissue factor (P08709 213-466 limits assumed): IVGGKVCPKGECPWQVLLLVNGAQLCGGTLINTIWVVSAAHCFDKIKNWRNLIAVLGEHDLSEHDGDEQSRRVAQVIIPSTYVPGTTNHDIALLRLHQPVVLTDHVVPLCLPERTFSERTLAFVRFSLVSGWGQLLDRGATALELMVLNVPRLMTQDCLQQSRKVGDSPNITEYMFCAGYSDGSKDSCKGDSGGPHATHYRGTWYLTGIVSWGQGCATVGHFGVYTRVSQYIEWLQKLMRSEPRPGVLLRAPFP
Chain of Coagulation factor VII/tissue factor (P13726 33-295 partner limits assumed): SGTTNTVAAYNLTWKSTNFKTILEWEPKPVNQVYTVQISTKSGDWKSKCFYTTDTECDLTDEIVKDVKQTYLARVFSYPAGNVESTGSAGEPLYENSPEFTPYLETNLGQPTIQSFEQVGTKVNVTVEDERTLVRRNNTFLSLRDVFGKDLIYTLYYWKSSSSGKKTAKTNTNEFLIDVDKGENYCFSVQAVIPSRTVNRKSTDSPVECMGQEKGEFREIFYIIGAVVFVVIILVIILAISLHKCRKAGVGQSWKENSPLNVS

| SMILES | Ki [1] [nM] | Ki [2] [nM] | 2PT [3] [µM] | Ki [4] [nM] | Ki [5] [nM] | Ki [6] [nM] | Ki [7] [nM] | Ki [8] [nM] | Ki [9] [nM] |
| --- | --- | --- | --- | --- | --- | --- | --- | --- | --- |
| Nc1nccc2cc(NC3C(=O)NCc4cccc(c4)NC(=O)CCCOc4ccc3cc4)ccc12 (stereo not drawn) | 4600 |  |  |  |  |  |  |  |  |
| Nc1nccc2cc(NC3C(=O)NCc4cccc(c4)NC(=O)CCCCc4ccc3cc4)ccc12 (stereo not drawn) | 6100 |  |  |  |  |  |  |  |  |
| Nc1nccc2cc(NC3C(=O)NCc4cccc(c4)NC(=O)CCCc4ccc3cc4)ccc12 (stereo not drawn) | 920 |  |  |  |  |  |  |  |  |
| Nc1nccc2cc(N[C@H]3C(=O)NCc4cccc(c4)NC(=O)CCCc4ccc3cc4)ccc12 | 400 | 2800 | 26 | > 9000 | > 13000 | > 35000 | > 6000 | 18 | > 6000 |
| Nc1nccc2cc(N[C@@H]3C(=O)NCc4cccc(c4)NC(=O)CCCc4ccc3cc4)ccc12 | > 18000 |  |  |  |  |  |  |  |  |
| Nc1nccc2cc(NC3C(=O)NCc4cccc(c4)NC(=O)CCc4ccc3cc4)ccc12 (stereo not drawn) | 4600 |  |  |  |  |  |  |  |  |
| Nc1nccc2cc(NC(C(=O)NCc3ccccc3)c3ccccc3)ccc12 (stereo not drawn) | 54000 |  |  |  |  |  |  |  |  |
| CC(=O)Nc1cccc(CNC(=O)C(Nc2ccc3c(N)nccc3c2)c2ccccc2)c1 (stereo not drawn) | 10000 |  |  |  |  |  |  |  |  |
| CCS(=O)(=O)c1ccc2cc1CNC(=O)[C@H](Nc1ccc3c(N)nccc3c1)c1ccc(cc1)CCCC(=O)N2 | 8 | 1300 | 1.6 | 3200 | 5800 | > 35000 | 4600 | 100 | 3600 |
| CC(C)S(=O)(=O)c1ccc2cc1CNC(=O)[C@H](Nc1ccc3c(N)nccc3c1)c1ccc(cc1)CCCC(=O)N2 | 5.2 | 1800 | 1.4 | 3300 | 4000 | > 35000 | 3600 | 100 | 3000 |
| CCS(=O)(=O)c1ccc2cc1CNC(=O)[C@H](Nc1ccc(C(=N)N)cc1)c1ccc(cc1)CCCC(=O)N2 | 0.7 | 41 | 0.42 | 5500 | 180 | 34000 | 50 | 1900 | 58 |
| CCS(=O)(=O)c1ccc2cc1CNC(=O)[C@H](Nc1ccc3c(N)nccc3c1)c1ccc(c(C)c1)CCCC(=O)N2 | 1.6 | 830 | 1.2 | 1000 | 6700 | 16000 | 1700 | 100 | 2700 |
| CC(=O)Nc1ccc(S(=O)(=O)C(C)C)c([C@H]2CCCN2C(=O)[C@H](Nc2ccc3c(N)nccc3c2)c2ccccc2)c1 | 8 |  | 12 |  |  |  |  |  |  |
| CC(C)(C)S(=O)(=O)c1ccc2cc1CNC(=O)C(Nc1ccc3c(N)nccc3c1)c1ccc(cc1)CCCC(=O)N2 (racemic) | 30 | 14000 | 8.6 | 4800 | > 13000 | > 35000 | > 6000 | 22 | > 6000 |

Source: ChEMBL document CHEMBL3593168, “Structure-Based Design of Macrocyclic Coagulation Factor VIIa Inhibitors” (J Med Chem, 2015)
